{
  "source": "paper PMC3798158",
  "about": "(Journal of medicinal chemistry, 2013)",
  "key": {"rabbit muscle GAPDH [1]": {"target": "T1, rabbit muscle GAPDH (Oryctolagus cuniculus, UniProt P46406)", "T1 sequence (P46406 whole entry)": "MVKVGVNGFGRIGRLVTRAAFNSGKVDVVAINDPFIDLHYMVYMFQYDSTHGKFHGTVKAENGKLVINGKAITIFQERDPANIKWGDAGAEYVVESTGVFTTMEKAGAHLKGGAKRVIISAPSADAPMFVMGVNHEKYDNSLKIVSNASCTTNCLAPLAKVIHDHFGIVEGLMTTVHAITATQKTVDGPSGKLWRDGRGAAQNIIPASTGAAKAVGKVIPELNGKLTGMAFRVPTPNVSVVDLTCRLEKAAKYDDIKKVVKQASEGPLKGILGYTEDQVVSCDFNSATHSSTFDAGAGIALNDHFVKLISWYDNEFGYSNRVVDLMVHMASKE", "test": "In vitro inhibition of GAPDH", "type": "biochemical", "settings": "for GAPDH inhibition (in words): incubation of GAPDH"}, "rabbit muscle GAPDH [2]": {"target": "T1, rabbit muscle GAPDH", "test": "Reversibility of GAPDH inhibition by DTT", "type": "biochemical", "settings": "for GAPDH enzyme activity after treatment / GAPDH enzyme activity restored after DTT incubation: 1 μM compound, 60 min; for GAPDH enzyme activity restored after DTT incubation: then DTT"}, "GAPDH": {"target": "GAPDH (Oryctolagus cuniculus, UniProt P46406)", "sequence (P46406 whole entry)": "as above", "test": "High resolution LC-MS of structural modifications of GAPDH tryptic peptides", "set-up": "species or system rabbit", "settings": "for Products, GAPDH tryptic peptide V232–R245 (Cys 244) / Products, GAPDH tryptic peptide I143–K159 (Cys 149, Cys 153): LC-MS after trypsin digest, 10 eq. where printed; for Product at Cys 281 of GAPDH (peptide G269–K306): mass spectrometric data extraction from reaction mixture", "in_short": "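Rabbit muscle GAPDH was incubated with test compound (10 equiv), then trypsin-digested at 20:1 (w/w, monomer:trypsin), 37 °C, 12−16 h, in 50 mM Tris-HCl, and quenched by freezing at −20 °C. Positive-ion Orbitrap, resolution 60000; Cys-peptide modifications were assigned by m/z.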"}, "AhpC C165S": {"target": "AhpC C165S (Salmonella typhimurium, UniProt P0A251, C166S)", "settings": "LC-MS after Asp-N digest, 10 eq. where printed"}, "[3]": {"settings": "cited from earlier work; for t1/2 of HNO release: neutral conditions"}, "myofilament": {"system": "myofilament", "settings": "sensitizing myofilament responsiveness to calcium; cited from earlier work"}, "STAT3": {"system": "STAT3", "settings": "similar to AS; cited from earlier work"}, "[4]": {"test": "Stopped-flow UV-vis kinetic decomposition", "type": "physicochemical", "settings": "compared with AS"}},
  "note": "“Also recorded” adds a separate entry of the source. Where a name gives a salt, the structure may show the parent alone. Read-outs that look alike come from different tables or passages of the source.",
  "data": [
    {"molecule": "N[C@@H](CCC(=O)N[C@@H](CSN=O)C(=O)NCC(=O)O)C(=O)O", "note": "[GSNO, S-nitrosoglutathione]", "values": [
      {"measurement": "GAPDH inhibition (in words)", "setting": "rabbit muscle GAPDH [1]", "value": "inhibition of enzyme activity"},
      {"measurement": "DTT reversibility of GAPDH inhibition (in words)", "setting": "rabbit muscle GAPDH [2]", "value": "completely DTT reversible"},
      {"measurement": "Products, GAPDH tryptic peptide V232–R245 (Cys 244)", "setting": "GAPDH", "value": "Nitrosylated product"},
      {"measurement": "Products, C165S AhpC Asp-N peptide D41–G51 (Cys 46)", "setting": "AhpC C165S", "value": "Nitrosylated Product"}
    ]},
    {"molecule": "CC(=O)OC1(N=O)CCCCC1", "note": "[compound 1, 1-Nitrosocyclohexyl acetate]", "values": [
      {"measurement": "GAPDH enzyme activity after treatment", "setting": "rabbit muscle GAPDH [2]", "value": "5 % of control"},
      {"measurement": "GAPDH enzyme activity restored after DTT incubation", "setting": "rabbit muscle GAPDH [2]", "value": "12 % of control"},
      {"measurement": "Products, GAPDH tryptic peptide I143–K159 (Cys 149, Cys 153)", "setting": "GAPDH", "value": "Internal disulfide; RSSR"},
      {"measurement": "Products, GAPDH tryptic peptide V232–R245 (Cys 244)", "setting": "GAPDH", "value": "Sulfinic acid"},
      {"measurement": "Product at Cys 281 of GAPDH (peptide G269–K306)", "setting": "GAPDH", "value": "sulfinic acid"},
      {"measurement": "Products, C165S AhpC Asp-N peptide D41–G51 (Cys 46)", "setting": "AhpC C165S", "value": "Sulfinic acid"},
      {"measurement": "t1/2 of HNO release", "setting": "[3]", "value": 13.3, "unit": "h"},
      {"measurement": "effect on myocardial contractility", "setting": "myofilament", "value": "enhances myocardial contractility more potently than AS"}
    ]},
    {"molecule": "CC(C)(C)C(=O)OC1(N=O)CCCCC1", "note": "[compound 2, 1-nitrosocyclohexyl pivalate]", "values": [
      {"measurement": "Products, GAPDH tryptic peptide I143–K159 (Cys 149, Cys 153)", "setting": "GAPDH", "value": "Internal disulfide; RSSR"},
      {"measurement": "Products, GAPDH tryptic peptide V232–R245 (Cys 244)", "setting": "GAPDH", "value": "Sulfinic acid"},
      {"measurement": "Products, C165S AhpC Asp-N peptide D41–G51 (Cys 46)", "setting": "AhpC C165S", "value": "Sulfinic acid"},
      {"measurement": "t1/2 of HNO release", "setting": "[3]", "value": 37.8, "unit": "h"},
      {"measurement": "effect on myocardial contractility", "setting": "myofilament", "value": "no effect"},
      {"measurement": "effect on STAT3 activation", "setting": "STAT3", "value": "blocks STAT3 activation"}
    ]},
    {"molecule": "Diethylammonium-1- (N,N-diethylamino) diazen-1-ium- 1,2-diolate [DEANO]", "values": [
      {"measurement": "GAPDH inhibition (in words)", "setting": "rabbit muscle GAPDH [1]", "value": "inhibition of enzyme activity"},
      {"measurement": "Products, GAPDH tryptic peptide V232–R245 (Cys 244)", "setting": "GAPDH", "value": "Nitrosylated product"}
    ]},
    {"molecule": "O=S(=O)(NO)c1ccccc1Br", "note": "[o-Bromo-Piloty’s Acid]", "values": [
      {"measurement": "Products, GAPDH tryptic peptide I143–K159 (Cys 149, Cys 153)", "setting": "GAPDH", "value": "Internal disulfide; RSSR"},
      {"measurement": "Products, GAPDH tryptic peptide V232–R245 (Cys 244)", "setting": "GAPDH", "value": "Sulfinamide; also recorded: Sulfinic acid"},
      {"measurement": "Products, C165S AhpC Asp-N peptide D41–G51 (Cys 46)", "setting": "AhpC C165S", "value": "Sulfinamide; also recorded: Sulfinic acid"}
    ]},
    {"molecule": "Sodium trioxidinitrate [AS]", "values": [
      {"measurement": "GAPDH enzyme activity after treatment", "setting": "rabbit muscle GAPDH [2]", "value": "23 % of control"},
      {"measurement": "GAPDH enzyme activity restored after DTT incubation", "setting": "rabbit muscle GAPDH [2]", "value": "51 % of control"},
      {"measurement": "Products, GAPDH tryptic peptide I143–K159 (Cys 149, Cys 153)", "setting": "GAPDH", "value": "Internal disulfide; RSSR"},
      {"measurement": "Products, GAPDH tryptic peptide V232–R245 (Cys 244)", "setting": "GAPDH; listed as 14N AS", "value": "Sulfinamide; also recorded: Sulfinic acid"},
      {"measurement": "Product at Cys 281 of GAPDH (peptide G269–K306)", "setting": "GAPDH", "value": "sulfinamide"},
      {"measurement": "Products, C165S AhpC Asp-N peptide D41–G51 (Cys 46)", "setting": "AhpC C165S; listed as 14N AS", "value": "Sulfinamide; also recorded: Sulfinic acid"},
      {"measurement": "rate constant of decomposition to HNO and nitrite", "setting": "[3]; pH 7, 37 °C", "value": 0.005, "unit": "s⁻¹"}
    ]},
    {"molecule": "O=Nc1ccccc1", "note": "[Nitrosobenzene, nitrosobenzene]", "values": [
      {"measurement": "IC50", "setting": "rabbit muscle GAPDH [1]", "value": 230, "unit": "nM"},
      {"measurement": "Products, GAPDH tryptic peptide V232–R245 (Cys 244)", "setting": "GAPDH", "value": "Sulfinic acid"},
      {"measurement": "Products, C165S AhpC Asp-N peptide D41–G51 (Cys 46)", "setting": "AhpC C165S", "value": "Sulfinic acid"}
    ]},
    {"molecule": "O=NC1(OC(=O)C(F)(F)F)CCCCC1", "note": "[compound 3, 1-Nitrosocyclohexyl trifluoroacetate]", "values": [
      {"measurement": "HNO release rate relative to AS", "setting": "[4]", "value": "over 1000 times faster"},
      {"measurement": "Products, GAPDH tryptic peptide I143–K159 (Cys 149, Cys 153)", "setting": "GAPDH", "value": "Internal disulfide; RSSR"},
      {"measurement": "Products, GAPDH tryptic peptide V232–R245 (Cys 244)", "setting": "GAPDH", "value": "Sulfinamide,; also recorded: Sulfinic acid"}
    ]}
  ]
}
